According to ChEMBL document CHEMBL1144302, “Triaryl bis-sulfones as a new class of cannabinoid CB2 receptor inhibitors: identification of a lead and initial SAR studies” (Bioorg Med Chem Lett, 2005):

Key:
[1] = molecular target: Cannabinoid receptor (Homo sapiens) (UniProt P34972+P21554); experiment: Selectivity of cannabinoid receptor 2 over cannabinoid receptor 1; assay type: protein assay
[2] = Binding affinity for cannabinoid receptor 2 was determined by using [35S]GTP-gamma-S, as radioligand; assay type: functional, Homo sapiens
Summary of the method: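 Human CB2 co-expressed with Gαi3 and β1γ2 in Sf9 cell membranes (7–14 pmol/mg receptor). Triplicate serial dilutions were incubated with membranes, 0.3 nM [35S]GTPγS and GDP in 20 mM HEPES, 100 mM NaCl, 5 mM MgCl2, 0.2% (w/v) lipid-free BSA, pH 7.4, for 30 min at 30°C. Reactions were stopped by filtration, and filters were washed 10× at room temperature with 20 mM HEPES/10 mM sodium pyrophosphate. Bound label was counted by liquid scintillation.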

Cannabinoid receptor 1 = Cannabinoid receptor 1 (Homo sapiens, UniProt P21554); experiment: Binding affinity for cannabinoid receptor 1
Chain of Cannabinoid receptor 1 (P21554 whole entry): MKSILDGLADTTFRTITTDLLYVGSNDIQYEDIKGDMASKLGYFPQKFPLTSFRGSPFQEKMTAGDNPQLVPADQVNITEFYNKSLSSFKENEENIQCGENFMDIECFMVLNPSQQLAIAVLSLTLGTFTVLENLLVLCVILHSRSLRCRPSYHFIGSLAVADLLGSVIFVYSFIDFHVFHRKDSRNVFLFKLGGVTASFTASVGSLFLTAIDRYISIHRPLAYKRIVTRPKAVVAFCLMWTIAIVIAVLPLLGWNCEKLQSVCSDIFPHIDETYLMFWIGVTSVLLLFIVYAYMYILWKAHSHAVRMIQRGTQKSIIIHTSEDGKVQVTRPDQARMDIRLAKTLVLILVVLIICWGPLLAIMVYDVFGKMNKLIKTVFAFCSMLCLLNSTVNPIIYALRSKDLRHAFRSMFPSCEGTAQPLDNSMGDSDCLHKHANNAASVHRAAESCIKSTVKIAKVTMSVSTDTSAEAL

Cannabinoid receptor 2 = Cannabinoid receptor 2 (Homo sapiens, UniProt P34972); experiment: Binding affinity for human cannabinoid receptor 2 was determined by using [3H]CP-55940 as radioligand
Chain of Cannabinoid receptor 2 (P34972 whole entry): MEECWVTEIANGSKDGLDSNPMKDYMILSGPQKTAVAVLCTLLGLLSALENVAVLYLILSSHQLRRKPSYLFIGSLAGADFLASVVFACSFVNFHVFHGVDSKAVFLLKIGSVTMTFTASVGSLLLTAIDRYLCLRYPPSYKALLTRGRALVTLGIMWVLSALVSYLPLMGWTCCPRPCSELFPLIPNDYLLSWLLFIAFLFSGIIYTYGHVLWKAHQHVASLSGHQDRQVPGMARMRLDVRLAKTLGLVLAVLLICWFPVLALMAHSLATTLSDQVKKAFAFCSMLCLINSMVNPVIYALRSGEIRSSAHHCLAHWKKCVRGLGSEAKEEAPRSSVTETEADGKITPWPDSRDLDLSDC

Chain of Cannabinoid receptor (Homo sapiens) (P21554 whole entry, looked up): as the sequence (P21554 whole entry) above
Chain of Cannabinoid receptor (Homo sapiens) (P34972 whole entry, looked up): as the sequence (P34972 whole entry) above

CCC(=O)N[C@@H](C)c1ccc(S(=O)(=O)c2ccc(OC)cc2S(=O)(=O)c2ccc(OC)cc2)cc1
Selectivity [1]: 122
Ki [2]: 0.029 µM
Ki (Cannabinoid receptor 1): 3.56 µM

COc1ccc(S(=O)(=O)c2cc(OC)ccc2S(=O)(=O)c2ccc([C@H](C)NC(C)=O)cc2)cc1
Selectivity [1]: 231
Ki [2]: 0.0077 µM
Ki (Cannabinoid receptor 1): 1.78 µM

COc1ccc(S(=O)(=O)c2cc(OC)ccc2S(=O)(=O)c2ccc([C@H](C)NC(=O)c3ccc(C)cc3)cc2)cc1
Selectivity [1]: 3
Ki [2]: 0.289 µM
Ki (Cannabinoid receptor 1): 0.884 µM

COc1ccc(S(=O)(=O)c2cc(OC)ccc2S(=O)(=O)c2ccc([C@H](C)NC(=O)c3ccc(Cl)c(Cl)c3)cc2)cc1
Selectivity [1]: 0.5
Ki [2]: 0.167 µM
Ki (Cannabinoid receptor 1): 0.084 µM

COc1ccc(S(=O)(=O)c2cc(OC)ccc2S(=O)(=O)c2ccc([C@H](C)NC(=O)C(F)(F)F)cc2)cc1
Selectivity [1]: 783
Ki [2]: 0.0003 µM
Ki (Cannabinoid receptor 1): 0.235 µM

COc1ccc(S(=O)(=O)c2cc(OC)ccc2S(=O)(=O)c2ccc([C@H](C)NC(=O)C(C)(C)C)cc2)cc1
Selectivity [1]: 60
Ki [2]: 0.0386 µM
Ki (Cannabinoid receptor 1): 2.31 µM

COc1ccc(S(=O)(=O)c2cc(OC)ccc2S(=O)(=O)c2ccc([C@H](C)NC(=O)Nc3ccc(F)cc3)cc2)cc1
Selectivity [1]: 15
Ki [2]: 1.14 µM
Ki (Cannabinoid receptor 1): 17.6 µM

COc1ccc(C(=O)c2c(C)n(CCN3CCOCC3)c3cc(I)ccc23)cc1
Ki (Cannabinoid receptor 2): 0.0312 µM

COc1ccc(S(=O)(=O)c2cc(OC)ccc2S(=O)(=O)c2ccc([C@H](C)NC(=O)Nc3ccc(C)cc3)cc2)cc1
Selectivity [1]: 125
Ki [2]: 0.802 µM
Ki (Cannabinoid receptor 1): 100 µM

COc1ccc(S(=O)(=O)c2ccc([C@H](C)NC(=O)C(F)(F)F)cc2)cc1
Ki [2]: 0.031 µM

COc1ccc(S(=O)(=O)c2cc(OC)ccc2S(=O)(=O)c2ccc([C@H](C)NS(=O)(=O)c3ccc(Cl)c(Cl)c3)cc2)cc1
Selectivity [1]: 0.05
Ki [2]: 2.48 µM
Ki (Cannabinoid receptor 1): 0.117 µM

COc1ccc(C(=O)N[C@@H](C)c2ccc(S(=O)(=O)c3ccc(OC)cc3S(=O)(=O)c3ccc(OC)cc3)cc2)cc1
Selectivity [1]: 0.9
Ki [2]: 1.26 µM
Ki (Cannabinoid receptor 1): 1.17 µM

CCCC(=O)N[C@@H](C)c1ccc(S(=O)(=O)c2ccc(OC)cc2S(=O)(=O)c2ccc(OC)cc2)cc1
Selectivity [1]: 189
Ki [2]: 0.0062 µM
Ki (Cannabinoid receptor 1): 1.17 µM

CCCNC(=O)N[C@@H](C)c1ccc(S(=O)(=O)c2ccc(OC)cc2S(=O)(=O)c2ccc(OC)cc2)cc1
Selectivity [1]: 145
Ki [2]: 0.495 µM
Ki (Cannabinoid receptor 1): 72.1 µM

CCCCS(=O)(=O)N[C@@H](C)c1ccc(S(=O)(=O)c2ccc(OC)cc2S(=O)(=O)c2ccc(OC)cc2)cc1
Selectivity [1]: 27
Ki [2]: 0.041 µM
Ki (Cannabinoid receptor 1): 1.13 µM

COc1ccc(S(=O)(=O)c2cc(OC)ccc2S(=O)(=O)c2ccc([C@H](C)NS(C)(=O)=O)cc2)cc1
Selectivity [1]: 2260
Ki [2]: 0.0004 µM
Ki (Cannabinoid receptor 1): 0.905 µM

COc1ccc(S(=O)(=O)c2cc(OC)ccc2S(=O)(=O)c2ccc([C@H](C)NS(=O)(=O)c3ccccc3)cc2)cc1
Selectivity [1]: 3.6
Ki [2]: 0.239 µM
Ki (Cannabinoid receptor 1): 0.855 µM

COc1ccc(S(=O)(=O)c2cc(OC)ccc2S(=O)(=O)c2ccc([C@H](C)NS(=O)(=O)c3ccc(C)cc3)cc2)cc1
Selectivity [1]: 3.9
Ki [2]: 0.495 µM
Ki (Cannabinoid receptor 1): 1.92 µM

COc1ccc(S(=O)(=O)c2cc(OC)ccc2S(=O)(=O)c2ccc([C@H](C)NS(=O)(=O)Cc3ccccc3)cc2)cc1
Selectivity [1]: 0.5
Ki [2]: 0.16 µM
Ki (Cannabinoid receptor 1): 0.079 µM

COc1ccc(S(=O)(=O)c2cc(OC)ccc2S(=O)(=O)c2ccc([C@H](C)NC(=O)C3CC3)cc2)cc1
Selectivity [1]: 676
Ki [2]: 0.0157 µM
Ki (Cannabinoid receptor 1): 10.6 µM

CCS(=O)(=O)N[C@@H](C)c1ccc(S(=O)(=O)c2ccc(OC)cc2S(=O)(=O)c2ccc(OC)cc2)cc1
Selectivity [1]: 1510
Ki [2]: 0.001 µM
Ki (Cannabinoid receptor 1): 1.97 µM

COc1ccc(S(=O)(=O)c2cc(OC)ccc2S(=O)(=O)c2ccc([C@H](C)NC(=O)Cc3ccccc3)cc2)cc1
Selectivity [1]: 1.2
Ki [2]: 0.412 µM
Ki (Cannabinoid receptor 1): 0.478 µM
